GI50 and IC50 data for 6 molecules are collected here from ChEMBL document CHEMBL1148508, “Design and synthesis of phosphotyrosine peptidomimetic prodrugs” (J Med Chem, 2006).

SMILES strings stand for the structures.

The subject of assay [1] is Panel NCI-62 (62 carcinoma cell lines). As to the kind of experiment: Antiproliferative activity against human NCI62 cell line after 48 hrs. The assay is classed as functional. The method, boiled down: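 NCI 60-panel screen (62 cell lines): cells grown 24 h in supplemented RPMI 1640, then exposed to drug 48 h at 5 concentrations, 10^-8 to 10^-4 M. Stopped with cold trichloroacetic acid, fixed, sulforhodamine B stained, bound dye solubilized and absorbance read. Growth inhibition from time-zero, control and treated absorbances; GI50 as mean ± S.D. across 62 lines.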

Another assay relates to Jurkat. As to the kind of experiment: Inhibition of NFAT-mediated luciferase gene transcription in human jurkat J77 cell line after 6 hrs. The class given is functional, cell-based. The procedure, abridged: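 Jurkat J77 cells electroporated (300 V, 800 μF) with NFAT-luciferase plasmid (four NFAT sites), grown 24 h in FBS-RPMI. Pretreated 1 h with compound (0.1-1000 μM, DMSO stocks), then stimulated with PMA plus anti-CD3 (2 μg/well) for 6 h. Lysate luciferase read; sigmoidal fit of RLU vs log concentration, IC50 = 50% drop versus DMSO control; mean ± S.E., n = 4.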

`CC(NC(=O)c1ccc(OP(=O)(OCc2ccc([N+](=O)[O-])o2)N(C)CCCCCl)cc1)c1ccc(OCC2CCCCC2)c(C(N)=O)c1` (stereo not given) showed a GI50 in assay [1] of 12 µM. The same molecule had an IC50 in the assay with Jurkat of 31 µM. In the assay with Jurkat, `CC(NC(=O)Cc1ccc(NP(=O)(OCc2ccc([N+](=O)[O-])o2)N(C)CCCCCl)cc1)c1ccc(OCC2CCCCC2)c(C(N)=O)c1` (stereo not given) displayed an IC50 of 20 µM. For the molecule `CC(=O)N[C@@H](Cc1ccc(OP(=O)(OCc2ccc([N+](=O)[O-])o2)N(C)CCCCCl)cc1)C(=O)NC(C)c1ccc(OCC2CCCCC2)c(C(N)=O)c1` (stereo not given in full), in assay [1], the 50% growth inhibitory concentration (GI50) was 6 µM. The half-inhibitory concentration (IC50) with Jurkat worked out at 21 µM. In the assay on Jurkat, `CC(=O)N[C@@H](Cc1ccc(NP(=O)(OCc2ccc([N+](=O)[O-])o2)N(C)CCCCCl)cc1)C(=O)NC(C)c1ccc(OCC2CCCCC2)c(C(N)=O)c1` (stereo not given in full) had an IC50 of 28 µM.

Regarding `CC(NC(=O)Cc1ccc(OP(=O)(OCc2ccc([N+](=O)[O-])o2)N(C)CCCCCl)cc1)c1ccc(OCC2CCCCC2)c(C(N)=O)c1` (stereo not given), the GI50 in assay [1] was determined as 3 µM. Moreover, half-maximal inhibition in the assay with Jurkat (IC50) was put at 9 µM. For `CC(NC(=O)c1ccc(NP(=O)(OCc2ccc([N+](=O)[O-])o2)N(C)CCCCCl)cc1)c1ccc(OCC2CCCCC2)c(C(N)=O)c1` (stereo not given) the same measures were 18 µM and 16 µM.

In general, GI50 refers to the concentration that inhibits growth by half. Low values mean more potent growth inhibition, high ones less potent growth inhibition. A word on the IC50: it is the point on the concentration scale where inhibition reaches its midpoint. The low end stands for inhibition by little substance, the high end for a need for much substance.
